This is a sample that favours compounds with a hit; in the whole collection about 3.5% have one here.
MrgX1 PAM: human MrgX1 positive allosteric modulation, primary screen | AID 588675 | actives 0.63% (n = 310,000) | MrgX1-HEK293, Fluo-4 calcium flux, FDSS; active compounds read high | Q96LB2 | B-score at 10 µM;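 active = plate-corrected calcium response at least 3 library SD above typical, normal starting fluorescence, not activating the receptor alone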;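 note: compound read alongside a low EC10 to EC30 dose of BAM8-22 agonist; peak minus trough fluorescence over baseline measured at the second addition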
Target sequence (Q96LB2 whole entry, looked up): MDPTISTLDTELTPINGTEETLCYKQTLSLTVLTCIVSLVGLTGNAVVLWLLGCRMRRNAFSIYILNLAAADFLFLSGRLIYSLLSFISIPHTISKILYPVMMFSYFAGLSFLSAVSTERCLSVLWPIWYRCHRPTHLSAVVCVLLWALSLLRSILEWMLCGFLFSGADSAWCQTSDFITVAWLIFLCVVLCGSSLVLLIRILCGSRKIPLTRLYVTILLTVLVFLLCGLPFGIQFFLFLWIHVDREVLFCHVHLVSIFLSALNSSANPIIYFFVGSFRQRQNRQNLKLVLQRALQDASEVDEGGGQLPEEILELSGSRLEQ
MrgX1 agonist: human MrgX1 receptor agonism, primary screen; Q96LB2; MrgX1-HEK293 cells, Fluo-4 calcium fluorescence, agonist mode; active compounds read high; B-score at 10 µM; actives 0.44% (n = 310,000);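 active = calcium response B-score plate-corrected fluorescence ratio at least 3 library SD, with starting fluorescence B-score inside 5 SD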
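Test system: Stable human MrgX1 HEK293 cell line | Schedule: Overnight plating before 1 h dye loading | Read-out basis: Baseline-normalised fluorescence change ratio, B-scored | Detection: Kinetic calcium dye fluorescence, Fluo-4 NW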
RGS4 block: human RGS4 inhibition | B-score at 10 µM | HEK293 M3R/RGS4 inducible, Fluo-4 calcium flux; active compounds read high; triggered by carbachol at its EC20 | P49798 | AID 463165 | actives 0.45% (n = 310,000);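 active = B-score, a plate-corrected calcium signal, over three deviations above library mean, with baseline fluorescence within five deviations of library mean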;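 note: RGS4 expression induced by doxycycline in cells with stable M3 receptor; B-score is computed from the integrated fluorescence ratio over baseline after carbachol; higher B-score means a larger calcium signal and so more RGS4 inhibition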
Target sequence (P49798 whole entry, looked up): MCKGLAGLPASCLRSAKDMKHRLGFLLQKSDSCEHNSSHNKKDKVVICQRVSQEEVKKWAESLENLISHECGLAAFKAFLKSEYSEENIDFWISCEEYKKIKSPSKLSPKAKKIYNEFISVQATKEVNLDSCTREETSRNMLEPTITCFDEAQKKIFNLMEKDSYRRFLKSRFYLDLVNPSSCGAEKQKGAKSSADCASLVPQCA
RGS4 pot: RGS4 potentiation or activation; B-score at 10 µM; AID 463111; actives 0.92% (n = 310,000); HEK293 M3R/inducible RGS4, carbachol calcium flux Fluo4; active compounds read low;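 active = B-score of the integrated calcium signal more than 4 SD below the library mean, with starting fluorescence not abnormally high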;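 note: negative B-score means reduced calcium response which marks RGS4 activation or potentiation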
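Assay system: Inducible-RGS4 HEK293 cells carrying M3 receptor | Schedule: Compound preincubation 20 min at room temperature before agonist | Signal: Kinetic calcium fluorescence imaging with Fluo4-AM dye, 2 µM | Read-out basis: B score from integrated fluorescence ratio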
MrgX1 antag: antagonists of human MrgX1 receptor; actives 1.3% (n = 310,000); MRGX1-HEK293 calcium flux, Fluo-4, BAM8-22 antagonism; active compounds read low; B-score at 10 µM; Q96LB2; AID 588676;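 active = calcium-response B-score plate-corrected more than 3 library SD below zero, starting fluorescence within 5 deviations, no agonist response on first addition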;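 note: peak minus trough fluorescence over baseline after final BAM8-22 challenge near maximal dose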
Of the large screens only hits and unclear results are named; the others gave an inactive call.

CCC1=NN(C(=O)c2ccc(Cl)cc2)C(O)(c2ccc(C)cc2)C1 (stereo not drawn)	MrgX1 PAM 7.27
COC(=O)CS(=O)(=O)c1nnc([C@H](Cc2ccccc2)NC(=O)OC(C)(C)C)o1	MrgX1 agonist 30
C#CCOCCOCCOCCNc1nc(N2CCN(C(=O)CCCCCCCCCCNC(=O)[C@H](CCCN=C(N)N)n3cc(C[C@@H](C)CC)nn3)CC2)nc(N2CCN(C(=O)CCCCCCCCCCNC(=O)[C@@H]([C@H](C)CC)n3cc(CCCCCN)nn3)CC2)n1	MrgX1 agonist 51 (no result: RGS4 block, RGS4 pot)
COc1ccccc1N(Cc1cc2cccc(C)c2[nH]c1=O)C(=O)C(C)C	none
CC(C)N(Cc1nccn1C)C(=O)c1ccc2oc(Cc3ccccc3)nc2c1	none (no result: MrgX1 PAM, MrgX1 agonist, MrgX1 antag)
COc1cc([N+](=O)[O-])ccc1NC(=S)NNC(=O)CCC(=O)Nc1ccccc1Cl	none
COc1cc(OC)c(OC)cc1/C=C/C(=O)c1ccc(NS(=O)(=O)c2ccc(C)cc2)cc1	MrgX1 antag -4.8
Clc1cccc(COn2c(-c3ccc(Cl)cc3Cl)nc3ncccc32)c1	none
Cc1ccccc1N=C(NO)c1nonc1N	none
O=C(Nc1ccc([N+](=O)[O-])cc1)Nc1ccon1	MrgX1 antag -4.6
COc1ccccc1CCNS(=O)(=O)c1cc2c3c(c1)CCN3C(=O)CC2	none
CC[N+](CC)(CC)C/C(N)=N/O	MrgX1 antag -6.1
CC(=O)Nc1ccc(-c2ccc(NC(C)=O)cc2)cc1	none
COc1ccccc1OC(C)C(=O)Nc1nc(-c2ccc(S(=O)(=O)N3CCOCC3)cc2)cs1 (stereo not drawn)	none
CC(C(=O)NCc1ccco1)n1cc([N+](=O)[O-])cn1 (stereo not drawn)	none
COc1cccc(NC(=O)Cn2c(=O)n(C)c(=O)c3sc4c(c32)COC(C)(C)C4)c1	none
Cc1ccccc1OCC(=O)Nc1ccccc1-c1ccccc1	none
Cc1cccc(C)c1NC(=O)CS(=O)CC(=O)NCC1OCCc2ccccc21 (stereo not drawn)	MrgX1 antag -4.8
CCS(=O)(=O)N1N=C(c2cccc(NS(C)(=O)=O)c2)CC1c1ccccc1 (stereo not drawn)	MrgX1 antag -5.5
Fc1cccc(Cc2noc(CN3CCSCC3)n2)c1	none
CN(C)S(=O)(=O)c1cccc(NC(=O)CSc2cccc3cccnc23)c1	RGS4 pot -7.32
COc1ccc2nc(NC(=O)C3CCCO3)sc2c1 (stereo not drawn)	none
CC(C)c1csc(CN2CCC(N3CCC(C(=O)N4CCOCC4)CC3)CC2)n1	none
COc1ccc2nc(Nc3nc(CSc4nc5ccccc5[nH]4)cc(=O)[nH]3)nc(C)c2c1	none
COc1ccc(C(=O)NC(=S)NNC(=O)Cc2cccs2)cc1	MrgX1 agonist 55
CCOC(=O)C1=C(Cc2ccc(C)cc2)C(=O)c2ccccc2C1=O	MrgX1 agonist 86
CC(C)c1ccc(N2C=Nc3ccc(C(C)C)cc3C2)cc1	RGS4 pot -7.5
CCN(CC)S(=O)(=O)c1ccc(N2CCN(S(=O)(=O)c3ccccc3)CC2)nc1	none (no result: MrgX1 PAM, MrgX1 agonist, MrgX1 antag)
Cc1c(C)c2c(C)nn(-c3ccccc3)c2[nH]c1=O	none
C=CCn1c(SCC(=O)N2CCc3ccccc3C2)nc2sc(CC)cc2c1=O	none
O=[N+]([O-])c1ccc(N/N=C2\CC3CC=CC23)cc1 (stereo not drawn)	MrgX1 PAM 8.1
COc1ccc(-c2cc(C(F)(F)F)c3c(N)c(C(=O)NCCSC)sc3n2)cc1	none
COC1=C/C(=C/c2c(N)n3nc(CC(=O)N4CCCCC4)sc3nc2=O)C=CC1=O	MrgX1 agonist 68.5
COC(=O)C1(C(=O)OC)NOC2C(=O)N(c3ccccc3)C(=O)C21 (stereo not drawn)	MrgX1 antag -5.71
O=[N+]([O-])c1cc(-c2nnc(Nc3ccc(O)cc3)c3ccccc23)ccc1N1CCOCC1	MrgX1 antag -4.7
COc1ccc(C(=O)N/N=C(\C)CC(=O)NC2CCCCC2)c(OC)c1	none
COC(=O)c1c(NC(=O)Cn2cnc([N+](=O)[O-])n2)sc2c1CCC(C)C2 (stereo not drawn)	RGS4 pot -7.61
O=C(CSc1ccc([N+](=O)[O-])cn1)Nc1cc(C(F)(F)F)ccc1N1CCOCC1	none
O=c1c(C(c2ccccc2)c2c(O)sc3ccccc3c2=O)c(O)sc2ccccc12	MrgX1 antag -4.6
CCC1=NN(C(=O)c2ccc([N+](=O)[O-])cc2)C(O)(c2ccccc2)C1 (stereo not drawn)	MrgX1 PAM 13.9
CC(C)Oc1ccc(Cn2c(-c3ccco3)n[nH]c2=S)cc1	RGS4 pot -7.3
COc1cc(/C=C2/SC(=S)NC2=O)ccc1OS(=O)(=O)c1ccc(C)cc1	MrgX1 antag -4.72
CN(C)c1cc[n+](CC(=O)Nc2ccc(Oc3ccccc3)cc2)cc1	RGS4 pot -9.05
Cc1cc(N2CCC(C)CC2)n2ncc(-c3ccccc3)c2n1	RGS4 pot -7.3
Cn1cc(/C=C/c2cc[n+](C)cc2)c2cc(F)ccc21	none
CC(=O)c1ccc(NC(=O)c2ccc3nc(-c4ccco4)c(-c4ccco4)nc3c2)cc1	MrgX1 antag -6.66
FC(F)(F)c1cccc(Cc2noc(CN3C[C@@H]4CCC[C@H]3C4)n2)c1	none
COc1ccc(OC)c(/C=C2/Sc3ccccc3C2=O)c1	MrgX1 PAM 8.69
CN1CCN(/N=C/c2ccc(-c3ccccc3)cc2)CC1	none
C=CCc1cccc(Cl)c1OCCCNC1CCCC1	none
O=C(CSCc1ccccc1)N/N=C/c1ccccc1OCc1ccccc1	MrgX1 antag -5.4
CCn1c2ccc(F)cc2c2nnc(SCCN3CCCCC3)nc21	RGS4 pot -6.96
CC(C)(CN1CCc2ccccc2C1)NS(=O)(=O)c1ccc(Cl)cc1	none
Cc1ccc(S(=O)(=O)NNC(=O)NC23CC4CC(CC(C4)C2)C3)cc1	MrgX1 agonist 28
Clc1ccc(-c2cc3ccccc3nc2N2CCCC2)cc1	none
CC1=NN(c2ccc(Br)cc2)C(=O)/C1=C/c1cccs1	MrgX1 PAM 14
C/C(=N\O)c1ccccc1C(=O)O	MrgX1 antag -6.2
CN(C)c1ccc(/C=C(\C#N)C(=O)c2ccccc2)cc1	MrgX1 antag -6.3
N#CC1=C(N)OC2=C(CN(Cc3ccccc3)C/C2=C\c2cccnc2)C1c1cccnc1 (stereo not drawn)	none
CC1CCCCN1CC(=O)NC(c1ccccc1)c1ccccc1 (stereo not drawn)	RGS4 pot -7.3
O=C(NCc1cccnc1)c1ccc(-c2ccccc2[N+](=O)[O-])o1	MrgX1 antag -5.9
CCNC(=O)c1ccc(C23CC4CC(CC(C4)C2)C3)o1	none
O=C1/C(=C/c2cccc([N+](=O)[O-])c2)CCc2ccccc21	MrgX1 antag -5.85
CCOC(=O)c1c(-c2ccc(C)o2)csc1NC(=O)CN1CCCCC1	none
Cc1cc2c(=O)oc(-c3ccc(F)cc3)nc2s1	MrgX1 antag -23
CCOC(=O)NN1C(=O)c2ccccc2NC1c1ccccc1 (stereo not drawn)	MrgX1 antag -4.55

Assay outcomes deposited in PubChem by Johns Hopkins Ion Channel Center.
